pKd: −log10 of the molar value. Activity calls are given as the source filed them. The rule behind the calls is not given here. Residues, ends and D or L forms follow the SMILES beside them. *: point of attachment. Adamantane1carbonyl = O=C(C12CC3CC(CC(C3)C1)C2)*; OtBu = CC(C)(C)O*

We go through one compound from ChEMBL document CHEMBL4699573, “Design, Synthesis, and Pharmacological Evaluation of Analogues Derived from the PLEV Tetrapeptide as Protein-Protein Interaction Modulators of Voltage-Gated Sodium Channel 1.6” (J Med Chem, 2020).

The test system of assay [1] is HEK293. Nature of the assay: Inhibition of full-length Photinus pyralis luciferase transfected in HEK293 cells at 25 uM incubated for 1 hrs by split-luciferase complementation assay. The assay is classed as cell-based. In short, it runs like this:
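HEK293 cells transfected with full-length Photinus pyralis luciferase, then treated 1 h with 25 μM compound (n = 4) or 0.5% DMSO (n = 32). Luminescence read after D-luciferin addition, as in the LCA, normalized to per-plate DMSO controls. One-way ANOVA with Dunnett's test.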

In assay [2] the target is T1, Sodium channel protein type 8 subunit alpha (Homo sapiens, UniProt Q9UQD0). Nature of the assay: Modulation of recombinant human Nav1.6 C-terminal tail (1763 to 1976 residues) expressed in HEK293 cells assessed as steady state half inactivation voltage at 10 uM incubated for 30 mins by whole cell patch clamp electrophysiology assay (reference value: -62 +/- 1.3 mV). It is filed as cell-based. The essentials:
(§1)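 Stable HEK-Nav1.6 cells without FGF14, incubated at least 30 min in extracellular solution (mM: 140 NaCl, 3 KCl, 1 MgCl2, 1 CaCl2, 10 HEPES, 10 glucose, pH 7.3) with compound (10 or 30 μM) or 0.1% DMSO. Whole-cell recording with Cs-methanesulfonate/EGTA/NaCl/HEPES pipette solution, 70–80% compensation. Steps −100 to +60 mV; tau measured at −10 mV. Student's t-test.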
Background: Patch clamp records ionic current or voltage across a cell membrane.
Target sequence in this assay (Q9UQD0 whole entry, looked up, the tested form may be a part): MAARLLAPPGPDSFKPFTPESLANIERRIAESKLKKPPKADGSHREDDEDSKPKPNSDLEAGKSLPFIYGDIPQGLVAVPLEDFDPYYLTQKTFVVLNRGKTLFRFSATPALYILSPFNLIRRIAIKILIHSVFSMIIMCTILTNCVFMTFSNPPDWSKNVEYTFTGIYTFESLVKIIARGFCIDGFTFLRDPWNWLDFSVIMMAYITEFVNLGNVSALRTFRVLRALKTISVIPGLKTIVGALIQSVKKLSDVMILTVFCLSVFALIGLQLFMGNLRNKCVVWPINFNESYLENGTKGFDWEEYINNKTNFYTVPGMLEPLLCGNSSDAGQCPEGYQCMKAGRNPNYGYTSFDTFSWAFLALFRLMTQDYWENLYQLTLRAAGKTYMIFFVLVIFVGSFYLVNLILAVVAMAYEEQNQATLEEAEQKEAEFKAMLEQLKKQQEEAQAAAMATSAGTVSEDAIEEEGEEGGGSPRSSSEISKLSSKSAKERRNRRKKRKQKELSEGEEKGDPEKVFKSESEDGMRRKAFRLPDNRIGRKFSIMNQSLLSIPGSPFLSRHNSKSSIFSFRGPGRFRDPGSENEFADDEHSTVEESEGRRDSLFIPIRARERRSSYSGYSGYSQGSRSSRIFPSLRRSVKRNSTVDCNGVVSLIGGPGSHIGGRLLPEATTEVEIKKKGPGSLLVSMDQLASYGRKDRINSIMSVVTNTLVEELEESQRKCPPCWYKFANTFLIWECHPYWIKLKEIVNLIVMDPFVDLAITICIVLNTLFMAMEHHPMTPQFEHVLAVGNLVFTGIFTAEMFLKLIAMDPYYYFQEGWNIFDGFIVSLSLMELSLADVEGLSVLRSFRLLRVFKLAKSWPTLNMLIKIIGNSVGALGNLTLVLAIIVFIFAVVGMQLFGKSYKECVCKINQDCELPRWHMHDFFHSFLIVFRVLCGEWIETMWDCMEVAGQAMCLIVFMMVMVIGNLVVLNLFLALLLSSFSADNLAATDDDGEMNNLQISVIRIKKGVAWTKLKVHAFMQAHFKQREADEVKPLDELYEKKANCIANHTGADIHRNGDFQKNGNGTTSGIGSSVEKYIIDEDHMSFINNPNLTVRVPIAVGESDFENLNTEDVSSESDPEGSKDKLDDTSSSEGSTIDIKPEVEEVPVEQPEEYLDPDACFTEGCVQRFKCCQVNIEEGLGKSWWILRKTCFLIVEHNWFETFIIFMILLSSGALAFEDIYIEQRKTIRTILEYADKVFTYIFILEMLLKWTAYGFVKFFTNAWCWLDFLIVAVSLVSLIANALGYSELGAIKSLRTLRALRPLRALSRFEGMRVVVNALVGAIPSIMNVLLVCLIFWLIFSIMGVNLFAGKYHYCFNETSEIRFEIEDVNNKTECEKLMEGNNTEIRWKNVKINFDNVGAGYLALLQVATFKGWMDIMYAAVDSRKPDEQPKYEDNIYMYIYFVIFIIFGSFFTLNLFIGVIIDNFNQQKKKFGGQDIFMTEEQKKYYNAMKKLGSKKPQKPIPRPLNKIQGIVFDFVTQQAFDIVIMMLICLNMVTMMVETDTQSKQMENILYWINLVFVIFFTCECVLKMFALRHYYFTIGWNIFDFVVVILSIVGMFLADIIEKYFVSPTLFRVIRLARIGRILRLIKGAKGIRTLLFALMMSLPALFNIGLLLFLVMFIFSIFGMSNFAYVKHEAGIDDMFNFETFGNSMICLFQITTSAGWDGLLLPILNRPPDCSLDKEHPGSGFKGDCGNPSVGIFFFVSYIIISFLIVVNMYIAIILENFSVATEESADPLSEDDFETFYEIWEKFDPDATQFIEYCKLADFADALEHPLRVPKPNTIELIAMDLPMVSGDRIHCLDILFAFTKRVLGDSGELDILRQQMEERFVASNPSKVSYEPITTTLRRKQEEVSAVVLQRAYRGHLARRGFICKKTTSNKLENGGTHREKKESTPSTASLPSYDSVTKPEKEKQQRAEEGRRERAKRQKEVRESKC

Assay [3] addresses T1, Sodium channel protein type 8 subunit alpha. Nature of the assay: Modulation of recombinant human Nav1.6 C-terminal tail (1763 to 1976 residues) expressed in HEK293 cells assessed as long-term inactivation at depolarization cycle 2 at 10 uM incubated for 30 mins by whole cell patch clamp electrophysiology assay (reference value: 0.84 +/- 0.03). It is filed as cell-based. The following applies: filed as modulator.
Target sequence in this assay (Q9UQD0 whole entry, looked up, the tested form may be a part): as above

Assay [4] has as its system HEK293. Briefly: Modulation of recombinant human FGF141b (1 to 252 residues)-recombinant human Nav1.6 C-terminal tail (1763 to 1976 residues) protein-protein interaction expressed in HEK293 cells assessed as relative luminescence value at 50 uM measured at 2 mins interval for 20 mins by split-luciferase complementation assay relative to control. The assay is classed as cell-based. To be noted: filed as modulator, time min 2-20. The essentials: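 Double-stable HEK293 line expressing CLuc-FGF14 and CD4-Nav1.6-C-tail-NLuc, kept on G418 and puromycin. Cells seeded for 24 h, then given compound for 1 h in serum-free, phenol red-free DMEM/F12 with a final 0.5% DMSO: 50 μM for screening, 0.25–100 μM over eight concentrations for dose-response; n = 4. D-luciferin added and read every 2 min for 20 min at 37 °C. Peak luminescence expressed as percent of per-plate DMSO mean (n = 32). IC50 from four-parameter nonlinear fit. At least 3 experiments.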

For assay [5], the target named is T1, Sodium channel protein type 8 subunit alpha. Nature of the assay: Binding affinity to human recombinant Nav1.6 C-terminal domain expressed in Escherichia coli BL21 assessed as assessed as induction of protein denaturation by measuring change in melting temperature at 10 uM by fluorescent dye based thermal shift assay. To be noted: filed as modulator, dose 50.0 µM.
Target sequence in this assay (Q9UQD0 whole entry, looked up, the tested form may be a part): as above

The target is the same in assay [6]. Nature of the assay: Modulation of recombinant human Nav1.6 C-terminal tail (1763 to 1976 residues) expressed in HEK293 cells assessed as change in time constant of fast inactivation at 10 uM incubated for 30 mins by whole cell patch clamp electrophysiology assay (reference value: 1.22 +/- 0.07 ms). It is filed as cell-based. The following applies: filed as modulator. The essentials:
as §1
Target sequence in this assay (Q9UQD0 whole entry, looked up, the tested form may be a part): as above

Assay [7] has the same target. Nature of the assay: Binding affinity to human recombinant Nav1.6 C-terminal domain expressed in Escherichia coli BL21 assessed as dissociation constant by SPR analysis. In short, it runs like this:
(§2)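 Biacore T100 runs with FGF14 (17,896 RU) or Nav1.6 C-tail (6,800 RU) amine-coupled on CM5 at pH 5.5. Compounds at 0.195–200 μM in PBS, 0.005% Tween-20, 2% DMSO; 50 μL/min at 25 °C. 120 s association, 150 s dissociation, DMSO calibration, blank subtraction. Rates from a Langmuir 1:1 fit; KD averages the kinetic and steady-state values. At least duplicate experiments.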
A general note: SPR reads the build-up and loss of mass on a sensor chip optically.
Target sequence in this assay (Q9UQD0 whole entry, the tested form may be a part): as the sequence (Q9UQD0 whole entry, looked up, the tested form may be a part) above

Assay [8] deals with T2, Fibroblast growth factor 14/SCN8A (Homo sapiens) (UniProt Q9UQD0+Q92915). Briefly: Modulation of human recombinant FGF14-Nav1.6 C-terminal domain expressed in Escherichia coli BL21 (DE3) protein-protein interaction assessed as association rate constant by SPR analysis (reference value: 2.18X10^4 +/- 1.6X10^2 /M/s). To be noted: filed as modulator. In short, it runs like this: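 FGF14 at 15.6–1500 nM, premixed with 10 μM compound or DMSO, flowed over CM5-bound Nav1.6 C-terminal tail (934 RU). Final 2.1% DMSO, 25 °C, 50 μL/min, 120 s association and 150 s dissociation. Blank-subtracted sensorgrams fitted to a Langmuir 1:1 model.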

Assay [9] addresses T3, Fibroblast growth factor 14 (Homo sapiens) (UniProt Q92915).
T3 sequence (whole entry): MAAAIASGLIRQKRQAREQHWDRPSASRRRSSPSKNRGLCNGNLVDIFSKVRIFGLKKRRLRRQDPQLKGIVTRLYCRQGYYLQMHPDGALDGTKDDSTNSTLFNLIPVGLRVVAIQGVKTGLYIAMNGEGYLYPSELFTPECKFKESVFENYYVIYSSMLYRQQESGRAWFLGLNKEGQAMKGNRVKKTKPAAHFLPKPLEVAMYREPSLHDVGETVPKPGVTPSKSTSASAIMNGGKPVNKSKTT
Briefly: Binding affinity to human recombinant FGF14 expressed in Escherichia coli BL21 assessed as dissociation rate constant by SPR analysis. To be noted: filed as modulator. The essentials:
as §2

For assay [10], the target named is T1, Sodium channel protein type 8 subunit alpha. Nature of the assay: Binding affinity to human recombinant Nav1.6 C-terminal domain expressed in Escherichia coli BL21 assessed as dissociation rate constant by SPR analysis. To be noted: filed as modulator. In short, it runs like this:
as §2
Target sequence in this assay (Q9UQD0 whole entry, looked up, the tested form may be a part): as the sequence (Q9UQD0 whole entry, looked up, the tested form may be a part) above

The target of assay [11] is T2, Fibroblast growth factor 14/SCN8A (Homo sapiens). Briefly: Modulation of recombinant human Nav1.6 C-terminal tail (1763 to 1976 residues)-FGF14 (64 to 252 residues) protein-protein interaction expressed in HEK293 cells assessed as change in time constant of inactivation at 10 uM incubated for 30 mins by cell patch clamp electrophysiology assay (reference value: 1.58 +/- 0.18 ms). The assay is classed as cell-based. To be noted: filed as modulator. In short, it runs like this:
(§3)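 HEK-Nav1.6 cells transiently transfected with FGF14 using Lipofectamine 2000, then exposed at least 30 min to 10 μM compound or 0.1% DMSO in the pH 7.3 HEPES extracellular solution. Whole-cell patch clamp with Cs-methanesulfonate internal solution, 70–80% capacitance and series-resistance compensation. Test steps from −100 to +60 mV. Student's t-test used.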

Assay [12] addresses T1, Sodium channel protein type 8 subunit alpha. Nature of the assay: Modulation of recombinant human Nav1.6 C-terminal tail (1763 to 1976 residues) expressed in HEK293 cells assessed as half activation voltage at 10 uM incubated for 30 mins by whole cell patch clamp electrophysiology assay (reference value: -25.4 +/- 1 mV). The assay is classed as cell-based. In short, it runs like this: as §1
Target sequence in this assay (Q9UQD0 whole entry, looked up, the tested form may be a part): as the sequence (Q9UQD0 whole entry, looked up, the tested form may be a part) above

Assay [13] concerns the target T2, Fibroblast growth factor 14/SCN8A (Homo sapiens). Briefly: Modulation of recombinant human Nav1.6 C-terminal tail (1763 to 1976 residues)-FGF14 (64 to 252 residues) protein-protein interaction expressed in HEK293 cells assessed as long-term inactivation at depolarization cycle 2 at 10 uM incubated for 30 mins by cell patch clamp electrophysiology assay (reference value: 1 +/- 0.02). It is filed as cell-based. To be noted: filed as modulator. In short, it runs like this:
as §3

Assay [14] deals with T1, Sodium channel protein type 8 subunit alpha. Briefly: Modulation of recombinant human Nav1.6 C-terminal tail (1763 to 1976 residues) expressed in HEK293 cells assessed as long-term inactivation at depolarization cycle 4 at 10 uM incubated for 30 mins by whole cell patch clamp electrophysiology assay (reference value: 0.75 +/- 0.05). It is filed as cell-based. The following applies: filed as modulator.

T2 sequence (Q9UQD0 whole entry, looked up, one chain of several, the tested form may be a part): as the sequence (Q9UQD0 whole entry, looked up, the tested form may be a part) above

`COC(=O)[C@@H](NC(=O)[C@H](CCC(=O)OC(C)(C)C)NC(=O)[C@H](CC(C)C)NC(=O)[C@@H]1CCCN1C(=O)C12CC3CC(CC(C3)C1)C2)C(C)C` (Adamantane1carbonyl-PLE(OtBu)V-OMe): the inhibition entry with HEK293 [1] was “inactive”. In addition, the Activity is -55.2 mV in assay [2]; 0.87 in assay [3]; 4.7% in the assay with HEK293 [4]; -16.9 mV in assay [12]; 0.86 in [13]; 0.7 in [14]. In addition, the ΔTm in assay [5] is -4.64 °C. For the same compound, the K in [6] was 1.45 ms; in [8], 5.88 10^6/M/s; in assay [9], 9.33 10^-3/s; in assay [10] it was 3.57 10^-3/s; in assay [11] it was 1 ms. Also, the negative-log Kd (pKd) in assay [7] was 4.78.

In general, ΔTm refers to the change in melting temperature against a reference sample. One may read the pKd as the Kd on a negative log10 scale, so that one unit is a factor of ten.
